Laboratory results: ChEMBL document CHEMBL1154004, “Relationships between the structures of flavanone derivatives and their effects in enhancing early growth response-1 gene expression” (2009)
The source made the active and inactive calls. The rule behind the calls is not given here.

Each molecule was assayed on HEK293 (assay: Increase in EGR1 mRNA expression in human HEK293 cells at 20 ug/mL after 6 to 12 hrs by dual-glo luciferase assay relative to control). Conditions: not given.
Assay type: functional
Summary of the method: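 Egr-1 promoter reporter assay after transient transfection. Activity is the level with compound divided by the compound-free control level, with the control set at 1.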

Row | Compound | fold change (FC)
1 | O=C1CC(c2ccc(F)cc2)Oc2c(Cl)cccc21 (centres undefined) | 2.4
2 | COc1cc([C@@H]2CC(=O)c3c(O)cc(O)cc3O2)ccc1O [HOMOERIODICTYOL] | 1.2
3 | O=C1C[C@@H](c2ccccc2)Oc2cc(O)cc(O)c21 [PINOCEMBRIN] | 0.4
4 | COc1ccc(C2CC(=O)c3cc(OC)ccc3O2)c(OC)c1 (centres undefined) | 1.5
5 | O=C1CC(c2ccccc2)Oc2cc(O)ccc21 (centres undefined) [7-HYDROXYFLAVANONE] | 2.1
6 | O=C1CC(c2ccccc2)Oc2c(Cl)cccc21 (centres undefined) | 1.7
7 | COc1ccc(C2CC(=O)c3c(OC)cc(OC)cc3O2)cc1 (centres undefined) | 0.7
8 | O=C1C[C@@H](c2ccc(O)cc2)Oc2cc(O)cc(O)c21 [NARINGENIN] | 1.2
9 | COc1ccc2c(c1)OC(c1ccccc1)CC2=O (centres undefined) | 1.1
10 | O=C1c2ccc(O)cc2OC(c2ccc(O)c(O)c2)C1O (centres undefined) | 1.3
11 | O=C1CC(c2ccccc2O)Oc2ccccc21 (centres undefined) [2'-HYDROXY-FLAVANONE] | 4.2
12 | O=C1c2c(O)cc(O)cc2OC(c2ccc(O)c(O)c2)C1O (centres undefined) [TAXIFOLIN] | 1.3
13 | O=C1CC(c2ccccc2O)Oc2ccc(O)cc21 (centres undefined) | 1.2
14 | COc1cc(C2CC(=O)c3c(O)cc(O)cc3O2)cc(OC)c1OC (centres undefined) | 1.2
15 | COc1cc(OC)c2c(c1)OC(c1ccccc1)CC2=O (centres undefined) [DIMETHYLPINOCEMBRIN] | 1.9
16 | COc1cc(O)cc2c1C(=O)CC(c1ccccc1)O2 (centres undefined) | 1
17 | COc1cc(O)c2c(c1)O[C@H](c1ccccc1)CC2=O [PINOSTROBIN] | 1.6
18 | O=C1CC(c2cccc(O)c2)Oc2ccccc21 (centres undefined) [3'-HYDROXYFLAVANONE] | 6.7
19 | COc1cc(O)c2c(c1)OC(c1ccc(O)cc1)CC2=O (centres undefined) | 0.4

Row | Compound | fold change (FC)
20 | COc1ccc(C2CC(=O)c3ccccc3O2)cc1 (centres undefined) | 1.2
21 | COc1cc(C2CC(=O)c3ccccc3O2)ccc1O (centres undefined) | 5.1
22 | O=C1c2ccc(O)cc2O[C@@H](c2cc(O)c(O)c(O)c2)[C@@H]1O [DIHYDROROBINETIN] | 0.7
23 | COc1ccc(C2CC(=O)c3ccccc3O2)cc1OC (centres undefined) | 4.3
24 | COc1ccc2c(c1)C(=O)CC(c1cccc(OC)c1OC)O2 (centres undefined) | 3.9
25 | Cc1ccc(C2CC(=O)c3cc(Cl)ccc3O2)cc1 (centres undefined) | 0.8
26 | COc1ccc2c(c1)C(=O)CC(c1ccccc1)O2 (centres undefined) | 1.6
27 | COc1ccc2c(c1)C(=O)CC(c1ccc(OC)c(OC)c1)O2 (centres undefined) | 0.7
28 | COc1cccc(C2CC(=O)c3cc(OC)ccc3O2)c1 (centres undefined) | 2.5
29 | COc1ccc([C@@H]2CC(=O)c3c(O)cc(O)cc3O2)cc1O [HESPERETIN] | 2.4
30 | O=C1CC(c2ccc(O)cc2)Oc2ccccc21 (centres undefined) [4'-HYDROXY-FLAVANONE] | 1.4
31 | O=C1CC(c2ccccc2)Oc2ccc(O)cc21 (centres undefined) | 1.3
32 | COc1ccc2c(c1)OC(c1cc(OC)c(OC)c(OC)c1)CC2=O (centres undefined) | 1
33 | O=C1CC(c2ccccc2)Oc2ccccc21 (centres undefined) [FLAVANONE] | 2.3
34 | Cc1ccc(C2CC(=O)c3cccc(Cl)c3O2)cc1 (centres undefined) | 1.3
35 | COc1cccc2c1C(=O)CC(c1ccccc1)O2 (centres undefined) | 3.6
36 | O=C1C[C@@H](c2ccc(O)c(O)c2)Oc2cc(O)cc(O)c21 [ERIODICTYOL] | 2.1
37 | COc1ccc(C2CC(=O)c3cc(Cl)ccc3O2)cc1OC (centres undefined) | 0.7

These molecules were tested on HeLa (assay: Increase in EGR1 mRNA expression in human HeLa cells after 1 hr by Western blotting). Conditions: in the assay text read “EGR1 protein expression” for “EGR1 mRNA expression”.
Assay type: functional, cell-based
Summary of the method: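 Human cervix carcinoma HeLa cells were left untreated or exposed to compound at 10, 20 or 40 for 1 h. Egr-1 protein level was then examined by Western blot.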

Row | Compound | Activity
38 | O=C1CC(c2ccccc2O)Oc2ccccc21 (centres undefined) [2'-HYDROXY-FLAVANONE] | Active
39 | O=C1CC(c2cccc(O)c2)Oc2ccccc21 (centres undefined) [3'-HYDROXYFLAVANONE] | Active
